In the library only some 1% were active in any assay of this set; here they are far more common.
FXIIa inh: human FXIIa protease inhibitors, primary screen, biochemical, 1536-well; inhibition, % at 5 µM; hit rate 0.3% among 220,000; purified FXIIa, Boc-QGR-AMC fluorogenic substrate, 2 h; Coagulation factor XII (Homo sapiens), P00748; in the data active = inhibition above about 40%
thrombin 1536: human alpha-thrombin inhibitors, primary screen, counter-screen for coagulation protease inhibitor project, biochemical, 1536-well, fluorogenic AMC substrate; Prothrombin (Homo sapiens), P00734; Boc-VPR-AMC fluorogenic substrate cleavage; inhibition, % at 5 µM; hit rate 0.26% among 220,000;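 active = inhibition at or above 40%; inactive = inhibition below 40%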
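System – human alpha-thrombin · Medium – pH 7.5 Tris (50 mM) with NaCl 150 mM, Tween 20 0.05% · Compound – single-point dosing at 5 µM, 0.2% DMSO · Incubation – enzyme reaction carried out at room temperature · Technique – fluorescence of released AMC, ex 355 nm, em 460 nm · Read-out basis – % inhibition of thrombin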
FXIa inh 1536: human FXIa protease inhibitors, primary screen, biochemical, 1536-well | Coagulation factor XI (Homo sapiens), P03951 | purified FXIa, Boc-Glu-Ala-Arg-AMC fluorogenic substrate | inhibition, % at 5 µM | hit rate 0.14% among 220,000 | AID 798, 2007;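 active = inhibition of at least 40%; inactive = inhibition below 40%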;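 note: fluorescence of freed AMC excited at 355 nm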
KLK5 inh: human KLK5 protease inhibitors, primary screen, biochemical, 1536-well | recombinant hK5, fluorogenic AMC substrate cleavage | Kallikrein-5 (Homo sapiens), Q9Y337 | hit rate 0.59% among 210,000 | inhibition, % at 5 µM | AID 873, 2007;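 active = inhibition of 40% or more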
A number is an active result; – = inactive.

SMILES	FXIIa inh	thrombin 1536	FXIa inh 1536	KLK5 inh
Cc1cccc(NC(=O)Nc2ccc3c(c2)N(C)C(=O)CS3)n1	–	–	–	58
COc1cc(/C=c2\s/c(=C\C(=O)C(C)(C)C)[nH]c2=O)cc(OC)c1OC	–	–	–	46.8
NC(=O)c1c(NC(=O)C2CCCO2)sc2c1CCCCC2 (stereo not given)	–	–	–	–
CCCc1c(O)nc(SCCN(CCC)CCC)[nH]c1=O	–	–	–	–
Cc1cc(C)n2nc(Cc3ccccc3)nc2n1	–	–	–	–
CCOC(=O)n1c(=O)n(Cc2c(Cl)cccc2Cl)c2ccccc21	–	–	–	42.5
CCOC(=O)C(=CNc1cc(OC)ccc1-n1cccc1)C(=O)OCC	–	–	–	–
COC(=O)CSc1nc2cc(OC)ccc2n1C	–	–	–	–
Cc1occc1C(=O)Nc1cccnc1	–	–	–	77.7
O=C(CN1CCN(c2ncccn2)CC1)NCc1ccccc1	–	–	–	–
O=C(c1nc2ccccc2s1)N1CCN(c2ccccn2)CC1	–	45	–	–
COc1ccc(C(=O)c2oc3ccccc3c2N)cc1	–	–	–	–
Cn1c(SCC(=O)NC2CCCC2)nnc1-c1ccc(S(=O)(=O)N2CCOCC2)cc1	–	44.9	–	–
COc1ccc(CNc2nc(-c3cccnc3)nn2C(=O)c2cccs2)cc1	–	–	–	–
NC(=O)NOCc1ccccc1	–	–	45.5	–
COc1ccc(C2C(C(=O)O)c3ccccc3C(=O)N2C)cc1Br (stereo not given)	58	–	–	–
COc1cc(C(=O)NCCOc2cccc3cccnc23)cc(OC)c1OC	–	–	–	–
COc1cccc(C(=O)Nc2nc(SCc3ccc(Cl)cc3)n[nH]2)c1	–	51.3	–	–
COc1cc(/C=N/n2c(-c3cc(C)[nH]n3)n[nH]c2=S)cc(OC)c1OC	–	–	–	58.2
Nc1nc(CSC(=S)N2CCOCC2)nc(Nc2ccccc2)n1	–	–	–	–
COc1cc(OC)c(C2C(C(=O)O)c3ccccc3C(=O)N2C)cc1OC (stereo not given)	–	–	–	–
Cc1ccc(CC(=O)NCc2ccc3c(c2)OCO3)cc1	–	–	–	–
COc1cc(N2CCCC2)c(OC)cc1/C=C(/C#N)c1ccc(F)cc1	–	–	–	–
O=C(CCl)Nc1ccccc1C(=O)Nc1ccc2c(c1)OCO2	–	–	–	42.1
CC1(C)CC(=O)C([N+](=O)[O-])=C(NCCCO)C1	–	–	–	–
SMILES	FXIIa inh	thrombin 1536	FXIa inh 1536	KLK5 inh
COc1cc(/C=N/NC(=O)c2sc(N)c(C#N)c2C)cc(Br)c1O	–	–	–	–
CCC(CO)NC1=C([N+](=O)[O-])C(=O)CC(C)(C)C1 (stereo not given)	–	–	–	49.7
CN(CC(=O)Nc1ccc(C#N)cc1)Cc1ccc(Cl)cc1	–	–	–	–
CC1CCC2(CC1)NC(=S)N(C(C)(C)C)N2 (stereo not given)	–	–	–	42.1
NC(=O)N\N=C/C=C/C=C/c1ccc(F)cc1	–	–	–	–
CCOC(=O)CSc1n[nH]c(NC(=O)c2cccc(C(F)(F)F)c2)n1	–	77.7	–	–
C=CCn1c(SCC(=O)Nc2nc(C)cs2)nnc1C(NC(=O)c1ccccc1)C(C)C (stereo not given)	–	–	–	51.1
NNC(=O)c1ccc(CSc2nc3ccccc3s2)cc1	48.6	–	–	–
COC(=O)c1cc(NC(=O)c2ccoc2C)cc(C(=O)OC)c1	–	–	–	40.5
COc1ccc2ccccc2c1/C=N/NC(=O)c1sc(N)c(C#N)c1C	–	–	–	63.5
CCCSc1nnc(NC(=O)Nc2ccc(C)cc2)s1	–	–	–	51.8
O=C(NCCc1ccccc1)c1cc(=O)c2ccccc2o1	52.0	–	–	47.0
CC(C)(C)c1ccc(Oc2ccc(NC(=O)CCCC(=O)O)cn2)cc1	47	–	–	–
CCOC(=O)N1CCN(C(=O)C2CCC(CNS(=O)(=O)c3ccccc3)CC2)CC1 (stereo not given)	–	–	–	–
Cc1ccc(S(=O)(=O)Nc2ccc3c(c2)c2c(n3S(=O)(=O)c3ccc(C)cc3)CCCC2=O)cc1	–	–	–	68.1

Bioassay records: PubChem, PCMD
